# Experiments:
# [1] = target: Sphingosine 1-phosphate receptor 1 (Homo sapiens, UniProt P21453); experiment: Activity at human S1P1 receptor expressed in CHO cells by [35S]GTPgammaS binding assay; type: functional, cell-based
# Summary of the method: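 Agonism measured as ligand-induced [35S]-GTPγS binding to membranes of CHO cells stably expressing the human S1P receptor.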
# [2] = Plasma clearance in rat at 2 mg/kg, po and 1 mg/kg, iv; type: ADME, organism-based
# Summary of the method: (§1)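 Rat PK at 2.0 mpk po and 1.0 mpk iv. Plasma compound levels measured.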
# [3] = Plasma concentration in femoral artery cannulated Lewis rat at 3 mg/kg, po after 0.5 hrs; type: ADME, organism-based; set-up: dose 3 mg/kg, route oral
# Summary of the method: (§2)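 Femoral artery cannulated Lewis rats (n = 3) given a single 3 mpk oral dose. PBL counts and plasma compound concentration sampled over time up to 72 h postdose. A repeat 3 mpk po challenge was given to the same animals.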
# [4] = Plasma concentration in Lewis rat at 30 mg/kg, po after 24 hrs; type: ADME, organism-based; set-up: dose 30 mg/kg, route oral
# Summary of the method: (§3)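 Rat oral dose-titration at 1–30 mpk po. Peripheral blood lymphocyte counts and plasma compound concentrations determined 24 h postdose.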
# [5] = Half life in rat at 2 mg/kg, po and 1 mg/kg, iv; type: ADME, organism-based; settings: in vivo; summary of the method: as §1
# [6] = Bioavailability in Beagle dog at 1 mg/kg, po and 0.5 mg/kg, iv; type: ADME, organism-based, Canis lupus familiaris; settings: in vivo
# Summary of the method: (§4)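 Single-dose PK at 1.0 mpk po and 0.5 mpk iv. Plasma compound levels measured.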
# Rattus norvegicus [7] = experiment: Decrease in peripheral blood lymphocyte counts in femoral artery cannulated Lewis rat at 3 mg/kg, po after 0.5 hrs; type: functional; summary of the method: as §2
# [8] = target: T1, Sphingosine 1-phosphate receptor 4 (Homo sapiens, UniProt O95977); experiment: Displacement of [33P]sphingosine 1 phosphate from human S1P4 receptor expressed in CHO cells; type: cell-based
# T1 sequence (O95977 whole entry): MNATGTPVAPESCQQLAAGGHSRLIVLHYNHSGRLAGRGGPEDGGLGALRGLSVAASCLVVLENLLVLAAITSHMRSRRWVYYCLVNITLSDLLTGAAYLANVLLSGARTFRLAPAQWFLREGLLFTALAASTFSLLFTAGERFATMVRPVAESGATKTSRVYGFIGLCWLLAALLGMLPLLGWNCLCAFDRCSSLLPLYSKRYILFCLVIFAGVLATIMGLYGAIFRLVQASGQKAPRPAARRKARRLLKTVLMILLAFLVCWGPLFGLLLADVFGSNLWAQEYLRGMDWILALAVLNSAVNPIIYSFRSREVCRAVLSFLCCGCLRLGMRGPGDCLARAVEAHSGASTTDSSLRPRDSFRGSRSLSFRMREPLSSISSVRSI
# Summary of the method: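 Competition binding with [33P]-labeled S1P on membranes of CHO cells stably expressing each human S1P receptor. Values are the mean of n = 3 determinations.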
# [9] = Plasma concentration in femoral artery cannulated Lewis rat at 3 mg/kg, po after 48 hrs; type: ADME, organism-based; set-up: dose 3 mg/kg, route oral
# Summary of the method: (§5)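 Femoral artery cannulated Lewis rats (n = 3) got a single 3 mpk oral dose. Compound plasma concentration (nM) was measured serially over time up to 72 h postdose. Peripheral blood lymphocyte counts were taken in parallel at the same time points. The same animals were later given a second 3 mpk oral dose.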
# [10] = Plasma concentration in femoral artery cannulated Lewis rat at 3 mg/kg, po after 24 hrs; type: ADME, organism-based; set-up: dose 3 mg/kg, route oral; summary of the method: as §5
# Rattus norvegicus [11] = experiment: Decrease in peripheral blood lymphocyte counts in femoral artery cannulated Lewis rat at 3 mg/kg, po after 32 hrs; type: functional; summary of the method: as §2
# [12] = Plasma concentration in femoral artery cannulated Lewis rat at 3 mg/kg, po after 1 hr; type: ADME, organism-based; set-up: dose 3 mg/kg, route oral; summary of the method: as §5
# [13] = Half life in Beagle dog at 1 mg/kg, po and 0.5 mg/kg, iv; settings: in vivo
# Canis familiaris [14] = experiment: Plasma clearance in Beagle dog at 1 mg/kg, po and 0.5 mg/kg, iv; type: ADME, organism-based, Canis lupus familiaris; settings: in vivo; summary of the method: as §4
# [15] = Plasma concentration in femoral artery cannulated Lewis rat at 3 mg/kg, po after 16 hrs; type: ADME, organism-based; set-up: dose 3 mg/kg, route oral; summary of the method: as §5
# [16] = Plasma concentration in femoral artery cannulated Lewis rat at 3 mg/kg, po after 2 hrs; type: ADME, organism-based; set-up: dose 3 mg/kg, route oral; summary of the method: as §5
# Rattus norvegicus [17] = experiment: Decrease in peripheral blood lymphocyte counts in Lewis rat at 3 mg/kg, po after 24 hrs; type: functional; summary of the method: as §3
# Rattus norvegicus [18] = experiment: Decrease in peripheral blood lymphocyte counts in Lewis rat at 1 mg/kg, po after 24 hrs; type: functional; summary of the method: as §3
# Rattus norvegicus [19] = experiment: Decrease in peripheral blood lymphocyte counts in femoral artery cannulated Lewis rat at 3 mg/kg, po after 0.25 hrs; type: functional; summary of the method: as §2
# Canis familiaris [20] = experiment: Cmax in Beagle dog at 1 mg/kg, po and 0.5 mg/kg, iv; type: ADME, organism-based, Canis lupus familiaris; settings: in vivo; summary of the method: as §4
# Rattus norvegicus [21] = experiment: Decrease in peripheral blood lymphocyte counts in femoral artery cannulated Lewis rat at 3 mg/kg, po after 4 hrs; type: functional; summary of the method: as §2
# Sequence of Sphingosine 1-phosphate receptor 1 (P21453 whole entry): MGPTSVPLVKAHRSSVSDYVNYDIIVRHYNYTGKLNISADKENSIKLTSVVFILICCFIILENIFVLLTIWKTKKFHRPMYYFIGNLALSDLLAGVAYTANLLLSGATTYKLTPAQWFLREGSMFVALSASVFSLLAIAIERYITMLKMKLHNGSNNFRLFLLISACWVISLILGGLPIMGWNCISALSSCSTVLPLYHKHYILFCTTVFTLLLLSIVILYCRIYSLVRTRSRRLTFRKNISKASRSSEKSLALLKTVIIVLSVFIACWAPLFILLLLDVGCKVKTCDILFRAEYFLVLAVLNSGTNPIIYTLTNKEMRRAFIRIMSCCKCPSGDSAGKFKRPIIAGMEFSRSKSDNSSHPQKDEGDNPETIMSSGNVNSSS
smiles,measurement,setting,value
O=C(O)C1CN(Cc2ccc(OCc3cc(-c4ccccc4)c(C(F)(F)F)s3)cc2)C1,EC50,[1],0.5 nM (agonist)
same,clearance,[2],12.3 mL/min/kg
same,concentration at 0.5 h,[3],200 nM
same,concentration at 24 h,[4],1400 nM
same,half-life,[5],402 min
same,bioavailability,[6],66%
same,Activity,Rattus norvegicus [7],4200 µL⁻¹
same,IC50,[8],1.6 µM (antagonist)
same,concentration at 48 h,[9],13 nM
same,concentration at 24 h,[10],120 nM
same,Activity,Rattus norvegicus [11],1800 µL⁻¹
same,concentration at 1 h,[12],270 nM
same,half-life,[13],582 min
same,clearance,Canis familiaris [14],2.2 mL/min/kg
same,concentration at 16 h,[15],170 nM
same,concentration at 2 h,[16],310 nM
same,Activity,Rattus norvegicus [17],1530 µL⁻¹
same,Activity,Rattus norvegicus [18],2230 µL⁻¹
same,Activity,Rattus norvegicus [19],4400 µL⁻¹
same,Cmax,Canis familiaris [20],1.3 µM
same,Activity,Rattus norvegicus [21],1130 µL⁻¹

# Source: ChEMBL document CHEMBL1149292, “A rational utilization of high-throughput screening affords selective, orally bioavailable 1-benzyl-3-carboxyazetidine sphingosine-1-phosphate-1 receptor agonists” (J Med Chem, 2004)
